{"source": "the RNAGym collection of RNA variant scans (doi:10.1126/science.aae0568)", "parents": {"B1": {"name": "tRNA (parent)", "chain": "GUUCCGUUGGCGUAAUGGUAACGCGUCUCCCUCCUAAGGAGAAGACUGCGGGUUCGAGUCCCGUACGGAACG"}}, "note": "Fewer inactive variants are shown than the library holds."}
{"variants_of": "B1", "assay": "yeast fitness relative to wild type (ratio to wild type); higher = fitter; tRNA-Arg(CCU), competitive growth, 37 C, YPD", "how_it_was_run": "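Genotype frequency changes were the basis for Darwinian fitness relative to wild type. The frequencies came from 100-nucleotide paired-end sequencing of gene amplicons from the start population and each end population of pooled yeast strains with tRNA-Arg(CCU) gene variants at the native locus. Competition ran in YPD at 37°C for 24 hours in six replicates, genotypes needed ≥ 100 starting reads, and estimates < 0.5 were set to 0.5.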"}
{"variant": "GUUCCGUUGGCGUAAUGGUAACGCGUCUCCCUCGUAGGGAGAAGACUGCGGGUUCGAGUCCAGUACGGAACG", "note": "[C34G A37G C62A]", "yeast fitness": "≤ 0.5"}
{"variant": "GUUCCGUUGGCGUAAUGGUAACGCGUCUCCCUCAUAAGGAGAAGACUGCGGGUUCGAGUCCUGUACGGAACG", "note": "[C34A C62U]", "yeast fitness": 0.785}
{"variant": "GUUCCGUUGGCGUAAUGGUAACGCGUCUCCCUUCUAAGGAGAAGACUGCGGGUCCGAGUCGCGUACGGAACG", "note": "[C33U U54C C61G]", "yeast fitness": "≤ 0.5"}
{"variant": "GUUCCGUUGGCGUAAUGGUAACGCGUCUCCCUCAUAAGGAGAAGACUGCAGGUUCGAGUCCCGUACGGAACG", "note": "[C34A G50A]", "yeast fitness": 0.742}
{"variant": "GUUCCGUUGGCGUAAUGGUAACGCGUCUCCCUCAUAAGGAGAAGACUGCCGGUUCGAGUCCCGUACGGAACG", "note": "[C34A G50C]", "yeast fitness": 0.667}
{"variant": "GUUCCGUUGGCGUAAUGGUAACGCGUCUCCCUUCUAAGGAGAAGACGGUGGGUUCGAGUCCCGUACGGAACG", "note": "[C33U U47G C49U]", "yeast fitness": 0.581}
{"variant": "GUUCCGUUGGCGUAAUGGUAACGCGUCUCCCUCAUAAGGAGAAGACUGCGGGUUGGAGUCCCGCCCGGAACG", "note": "[C34A C55G U64C A65C]", "yeast fitness": "≤ 0.5"}
{"variant": "GUUCCGUUGGCGUAAUGGUAACGCGUCUCCCUCAUAAGGAGAAGACUGCGGGUUCGAGUCCCGUGCGGAACG", "note": "[C34A A65G]", "yeast fitness": 0.69}
{"variant": "GUUCCGUUGGCGUAAUGGUAACGCGUCUCCCUCAUAAGGAGAAGCCUGCGGGUUCGAGUCCCGUACGGAACG", "note": "[C34A A45C]", "yeast fitness": 0.675}
{"variant": "GUUCCGUUGGCGUAAUGGUAACGCGUCUCCCUCGUAAGGCGAAAACUGCGGGUUCGAGUCCCGUACGGUACG", "note": "[C34G A40C G44A A69U]", "yeast fitness": "≤ 0.5"}
{"variant": "GUUCCGUUGGCGUAAUGGUAACGCGUCUCCCUCGUAAGGAGAUGACUGCGGGUUCGAGUCGCGUACGGAACG", "note": "[C34G A43U C61G]", "yeast fitness": 0.614}
{"variant": "GUUCCGUUGGCGUAAUGGUAACGCGUCUCCCUCAUAAGGAGAAGACCGCGGGUUCGAGUCCCGUACGGAACG", "note": "[C34A U47C]", "yeast fitness": 0.646}
{"variant": "GUUCCGUUGGCGUAAUGGUAACGCGUCUCCCUCAUAAGCCGAAGACUGCGGGUUCCAGUCGGGUACGGAACG", "note": "[C34A G39C A40C G56C C61G C62G]", "yeast fitness": "≤ 0.5"}
{"variant": "GUUCCGUUGGCGUAAUGGUAACGCGUCUCCCUCAUAUGGAGAAAACUGCGAGUUAGAGUCCCGUACGGAACG", "note": "[C34A A37U G44A G51A C55A]", "yeast fitness": 0.603}
{"variant": "GUUCCGUUGGCGUAAUGGUAACGCGUCUCCCUCGUAAGGGGAAGACUCCGGGUUCGAGUCCCAUAUGGAACG", "note": "[C34G A40G G48C G63A C66U]", "yeast fitness": 0.605}
{"variant": "GUUCCGUUGGCGUAAUGGUAACGCGUCUCCCUCGUAAGGAGAUGACUGCGGGUUCGAGUCCCGUACGGACCG", "note": "[C34G A43U A70C]", "yeast fitness": "≤ 0.5"}
{"variant": "GUUCCGUUGGCGUAAUGGUAACGCGUCUCCCUCAUAAGGAAAAGACUGCGGGUUGGAGUCCCGUAUGGAACG", "note": "[C34A G41A C55G C66U]", "yeast fitness": "≤ 0.5"}
{"variant": "GUUCCGUUGGCGUAAUGGUAACGCGUCUCCCUCAUAAGGAGAAGACAGCGGGUUCGAGUCACGUACGGAACG", "note": "[C34A U47A C61A]", "yeast fitness": "≤ 0.5"}
{"variant": "GUUCCGUUGGCGUAAUGGUAACGCGUCUCCCUCAUAAGGAGAAAACUGCGGAUUUGAGUCCCGUACGGAACG", "note": "[C34A G44A G52A C55U]", "yeast fitness": 0.53}
{"variant": "GUUCCGUUGGCGUAAUGGUAACGCGUCUCCCUCGUACGGAGAAGACUGCGGGUUCGAGUCCUGUAAGGAACG", "note": "[C34G A37C C62U C66A]", "yeast fitness": "≤ 0.5"}
{"variant": "GUUCCGUUGGCGUAAUGGUAACGCGUCUCCCUCGUAAGGAGUAGACUGCGGGUUCGAGUCCCGUACGGAACG", "note": "[C34G A42U]", "yeast fitness": 0.621}
{"variant": "GUUCCGUUGGCGUAAUGGUAACGCGUCUCCCUCAUAAGGCGAAGACUGCGGGUUCGAGUCCCGUACGGAACG", "note": "[C34A A40C]", "yeast fitness": 0.747}
{"variant": "GUUCCGUUGGCGUAAUGGUAACGCGUCUCCCUCGUAAGGCGAAGAGUGCGGGUUCGAGUCCCGUACGGAACG", "note": "[C34G A40C C46G]", "yeast fitness": 0.562}
{"variant": "GUUCCGUUGGCGUAAUGGUAACGCGUCUCCCUCAUAAGGAGAAGACUGCGGGUACGAGUCCCGUACGGAACG", "note": "[C34A U54A]", "yeast fitness": "≤ 0.5"}
{"variant": "GUUCCGUUGGCGUAAUGGUAACGCGUCUCCCUCAUAAGGAGGAGACUGCGGGUUCGAGUCCCGUACGGAACG", "note": "[C34A A42G]", "yeast fitness": 0.676}
{"variant": "GUUCCGUUGGCGUAAUGGUAACGCGUCUCCCUCAUAAGGAGAAGACUGUGGGUUCGAGCCCCGUACGGAACG", "note": "[C34A C49U U59C]", "yeast fitness": "≤ 0.5"}
{"variant": "GUUCCGUUGGCGUAAUGGUAACGCGUCUCCCUCAUAAGGCGAAGACUGCGGGUCCGAGUCCCGUACGGAACG", "note": "[C34A A40C U54C]", "yeast fitness": "≤ 0.5"}
{"variant": "GUUCCGUUGGCGUAAUGGUAACGCGUCUCCCUCGUACGGAGAAGACUGCGGGUUCGAGUGCCGUUCGGAACG", "note": "[C34G A37C C60G A65U]", "yeast fitness": "≤ 0.5"}
{"variant": "GUUCCGUUGGCGUAAUGGUAACGCGUCUCCCUCGUAAGGAGCAGACUGCGGGUUCGAGUCCGGUACGGAACG", "note": "[C34G A42C C62G]", "yeast fitness": 0.631}
{"variant": "GUUCCGUUGGCGUAAUGGUAACGCGUCUCCCUCGUUAGGAGAAGACUGCGGGUUCGAGUCCAGUACGGAACG", "note": "[C34G A36U C62A]", "yeast fitness": "≤ 0.5"}
{"variant": "GUUCCGUUGGCGUAAUGGUAACGCGUCUCCCUCAUAAGGAGAAGACUGCGGGUUCGAGUCCCGUACCGAACG", "note": "[C34A G67C]", "yeast fitness": 0.782}
{"variant": "GUUCCGUUGGCGUAAUGGUAACGCGUCUCCCUCAUAAGGAGAAGACUGCGGGUUCGAGUCCCGUACUGAACG", "note": "[C34A G67U]", "yeast fitness": 0.717}
{"variant": "GUUCCGUUGGCGUAAUGGUAACGCGUCUCCCUCAUAAAGAGAAGACUGCGGGUUCGAGUCCCGUACGGAACG", "note": "[C34A G38A]", "yeast fitness": 0.699}
{"variant": "GUUCCGUUGGCGUAAUGGUAACGCGUCUCCCUCAUAGGGAGAAGACUGCGGGUUCGAGUCCCGUAUGGAACG", "note": "[C34A A37G C66U]", "yeast fitness": "≤ 0.5"}
{"variant": "GUUCCGUUGGCGUAAUGGUAACGCGUCUCCCUCGUAGAGAGAAGACUGCAGGUUCGAGUCCCGUACGGAACG", "note": "[C34G A37G G38A G50A]", "yeast fitness": "≤ 0.5"}
{"variant": "GUUCCGUUGGCGUAAUGGUAACGCGUCUCCCUCAUAAGGAGAAGACCGCGAGUUCGAGUCCCGUACGGAACG", "note": "[C34A U47C G51A]", "yeast fitness": 0.53}
{"variant": "GUUCCGUUGGCGUAAUGGUAACGCGUCUCCCUCGUAAGGGGAAGACUGCGGGUUCGAGUCCCGCACGGAACG", "note": "[C34G A40G U64C]", "yeast fitness": 0.578}
{"variant": "GUUCCGUUGGCGUAAUGGUAACGCGUCUCCCUCGUACGGAGAAGACUGCGGGUUCGAGUCCCGUACGGAACG", "note": "[C34G A37C]", "yeast fitness": 0.554}
